Test results as given in ChEMBL document CHEMBL4840316, “Structure-based screening for the discovery of 1,2,4-oxadiazoles as promising hits for the development of new anti-inflammatory agents interfering with eicosanoid biosynthesis pathways” (Eur J Med Chem, 2021).
The source made the active and inactive calls. The calls are words filed in the database; no cut-off is given here.

Key:
[1] = molecular target: T1, Polyunsaturated fatty acid 5-lipoxygenase (Homo sapiens) (UniProt P09917); test: Inhibition of 5-LO in A23187/AA-stimulated human intact neutrophils assessed as reduction in LTB4/5-HETE formation by measuring residual activity at 10 uM measured after 20 mins by RP-HPLC method; type: tissue-based; conditions: Neutrophil
T1 sequence (whole entry): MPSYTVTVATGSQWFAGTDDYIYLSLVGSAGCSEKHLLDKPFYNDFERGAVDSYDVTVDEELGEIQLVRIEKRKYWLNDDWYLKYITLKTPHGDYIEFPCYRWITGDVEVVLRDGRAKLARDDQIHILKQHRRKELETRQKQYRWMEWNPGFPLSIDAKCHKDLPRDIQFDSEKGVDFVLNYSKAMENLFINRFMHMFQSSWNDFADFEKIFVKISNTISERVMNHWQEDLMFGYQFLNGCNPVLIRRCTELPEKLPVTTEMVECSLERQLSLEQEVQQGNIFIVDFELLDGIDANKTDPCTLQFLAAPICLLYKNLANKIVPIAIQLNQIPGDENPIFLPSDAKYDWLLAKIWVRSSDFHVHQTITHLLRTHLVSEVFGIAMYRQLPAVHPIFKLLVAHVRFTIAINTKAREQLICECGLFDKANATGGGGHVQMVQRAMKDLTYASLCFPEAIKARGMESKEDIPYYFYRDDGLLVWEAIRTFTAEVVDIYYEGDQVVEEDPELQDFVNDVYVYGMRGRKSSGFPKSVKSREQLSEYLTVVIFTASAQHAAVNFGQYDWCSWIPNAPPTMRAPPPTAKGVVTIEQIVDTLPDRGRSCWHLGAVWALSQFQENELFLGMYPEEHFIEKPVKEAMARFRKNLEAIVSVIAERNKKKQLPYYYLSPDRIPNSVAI
Procedure, shortened: (§1)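 Human neutrophils at 5 × 10^6/mL in PBS with 0.1% glucose and 1 mM CaCl2. Pre-incubated with compound or 0.1% DMSO for 10 min at 37 °C. Stimulated with 2.5 µM A23187, with or without 20 µM AA, for 10 min at 37 °C. Stopped with cold methanol; PGB1 internal standard. LTB4, its trans isomers and 5-HETE quantified by SPE and RP-HPLC; % of control.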

[2] = molecular target: T2, Prostaglandin E synthase (Homo sapiens) (UniProt O14684); test: Inhibition of mPGES-1 obtained from IL-beta stimulated human A549 cells microsomes assessed as residual activity by measuring conversion of PGH2 to PGE2 at 10 uM by cell-free RP-HPLC method; conditions: Microsome
T2 sequence (whole entry): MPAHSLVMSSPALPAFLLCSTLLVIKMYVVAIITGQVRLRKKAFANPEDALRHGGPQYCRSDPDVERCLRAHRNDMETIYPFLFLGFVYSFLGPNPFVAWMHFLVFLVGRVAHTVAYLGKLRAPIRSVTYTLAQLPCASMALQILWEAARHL
Procedure, shortened: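 Microsomes from A549 cells stimulated with IL-1β (1 ng/ml) for 48 h. Diluted in 0.1 M potassium phosphate pH 7.4 with 2.5 mM glutathione. Pre-incubated 15 min on ice with compound (single 10 µM, or 0.03–10 µM for the curve) or 1% DMSO. 20 µM PGH2 added for 1 min; stopped with FeCl3/citric acid containing 11β-PGE2 standard. PGE2 measured by SPE and RP-HPLC. n = 3.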

[3] = molecular target: T1, Polyunsaturated fatty acid 5-lipoxygenase (Homo sapiens); test: Inhibition of 5-LO in A23187-stimulated human intact neutrophils assessed as reduction in LTB4/5-HETE formation by measuring residual activity at 10 uM measured after 20 mins by RP-HPLC method; type: tissue-based; conditions: Neutrophil; procedure, shortened: as §1
[4] = molecular target: T1, Polyunsaturated fatty acid 5-lipoxygenase (Homo sapiens); test: Inhibition of 5-LO (unknown origin) expressed in Escherichia coli BL21 assessed as residual activity at 10 uM by RP-HPLC method relative to control
Procedure, shortened: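 Human recombinant 5-LO expressed in E. coli BL21 and purified on ATP-agarose. 0.5 µg enzyme in 1 mL PBS + 1 mM EDTA pre-incubated with compound or 0.1% DMSO for 10 min on ice. Reaction started with 20 µM AA and 2 mM CaCl2, run 10 min at 37 °C, stopped with ice-cold methanol. Products analysed; activity as % of control.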

[5] = molecular target: Prostaglandin G/H synthase 1 (Ovis aries) (UniProt P05979); test: Inhibition of ovine COX-1 assessed as residual activity at 10 uM using arachidonic acid as substrate preincubated for 5 mins by RP-HPLC method relative to control; conditions: time 10.0 min
A549 = test: Cytotoxicity against human A549 cells assessed as cell viability at 10 uM measured after 48 hrs by MTT assay; type: cell-based; conditions: a549, 48 h
Procedure, shortened: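 A549 cells in DMEM + 10% FBS, 2 × 10^4 per well, seeded in triplicate. Exposed to 10 µM compound or 0.1% DMSO for 48 h at 37 °C, 5% CO2. MTT added for 1 h, formazan dissolved in DMSO, absorbance read at 570 nm. Viability given as % of vehicle, n = 3.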

Monocyte = test: Cytotoxicity against human monocyte cells assessed as cell viability at 10 uM measured after 24 hrs by MTT assay; type: cell-based
Procedure, shortened: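 Human monocytes isolated from PBMC by adherence, 0.2 × 10^6 per well in buffer. Exposed to 10 µM compound or 0.5% DMSO for 24 h (37 °C, 5% CO2). MTT for 2 h, then SDS lysis (10%, pH 4.5) for 17 h. Absorbance read at 570 nm; viability as % of vehicle, n = 3.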

[6] = molecular target: T3, Bifunctional epoxide hydrolase 2 (Homo sapiens) (UniProt P34913); test: Inhibition of recombinant human sEH expressed in sf9 insect cells assessed as residual activity at 10 uM using PHOME as substrate preincubated for 15 mins followed by substrate addition and measured after 60 mins relative to control; conditions: time 75.0 min
T3 sequence (whole entry): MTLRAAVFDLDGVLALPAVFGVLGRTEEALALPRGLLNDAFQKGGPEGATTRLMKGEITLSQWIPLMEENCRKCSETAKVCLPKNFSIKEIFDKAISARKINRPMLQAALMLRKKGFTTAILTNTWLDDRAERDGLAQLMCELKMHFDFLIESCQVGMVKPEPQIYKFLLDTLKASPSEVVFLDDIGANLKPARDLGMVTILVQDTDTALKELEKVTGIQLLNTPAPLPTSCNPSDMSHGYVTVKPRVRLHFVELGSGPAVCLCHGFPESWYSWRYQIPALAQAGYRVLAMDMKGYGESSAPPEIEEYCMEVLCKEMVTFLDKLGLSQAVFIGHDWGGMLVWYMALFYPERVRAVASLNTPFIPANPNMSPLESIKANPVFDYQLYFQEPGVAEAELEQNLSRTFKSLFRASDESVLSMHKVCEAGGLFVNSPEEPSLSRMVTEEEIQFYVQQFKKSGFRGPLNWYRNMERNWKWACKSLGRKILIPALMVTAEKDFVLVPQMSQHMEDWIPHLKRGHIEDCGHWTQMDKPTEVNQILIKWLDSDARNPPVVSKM
Procedure, shortened: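 Human recombinant sEH from baculovirus-infected Sf9 cells, affinity-purified. Diluted in 25 mM Tris pH 7 with 0.1 mg/mL BSA. Pre-incubated 15 min at room temperature with 10 µM compound or 0.1% DMSO. 50 µM PHOME added, run 60 min at room temperature, stopped with ZnSO4. Fluorescence read at ex 330 / em 465 nm.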

Mus musculus [7] = test: Antiinflammatory activity in zymosan-induced CD-1 mouse peritonitis model assessed as reduction in zymosan-induced IL-6 level in peritoneal exudate at 3 mg/kg, ip treated with compound for 30 mins after 4 to 24 hrs zymosan stimulation by ELISA; type: functional, organism-based
Mus musculus [8] = test: Antiinflammatory activity in zymosan-induced CD-1 mouse peritonitis model assessed as reduction in zymosan-induced TNF-alpha level in peritoneal exudate at 3 mg/kg, ip treated with compound for 30 mins after 4 to 24 hrs zymosan stimulation by ELISA; type: functional, organism-based
Mus musculus [9] = test: Antiinflammatory activity in zymosan-induced CD-1 mouse peritonitis model assessed as reduction in zymosan-induced neutrophil recruitment at 10 mg/kg, ip treated with compound for 30 mins after 24 hrs zymosan stimulation by ELISA; type: functional, organism-based
Procedure, shortened: (§2)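 Male CD-1 mice (10–14 wk, 25–30 g), n = 6/group, injected i.p. with boiled zymosan A (500 mg/kg in PBS). Compound (0.1–10 mg/kg, DMSO/saline 1:3) given i.p. 30 min afterwards. Peritoneal lavage with 2 mL PBS at 4 or 24 h. Total leukocytes counted by automated counter with trypan blue, normalized to exudate. Mean ± S.D.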

Mus musculus [10] = test: Antiinflammatory activity in zymosan-induced CD-1 mouse peritonitis model assessed as reduction in zymosan-induced IL-1beta level in peritoneal exudate at 3 mg/kg, ip treated with compound for 30 mins after 4 to 24 hrs zymosan stimulation by ELISA; type: functional, organism-based
Mus musculus [11] = test: Antiinflammatory activity in zymosan-induced CD-1 mouse peritonitis model assessed as reduction in zymosan-induced neutrophil recruitment at 10 mg/kg, ip treated with compound for 30 mins after 4 hrs zymosan stimulation by ELISA; type: functional, organism-based; procedure, shortened: as §2

Prostaglandin G/H synthase 1 (Ovis aries), sequence (P05979 whole entry, looked up): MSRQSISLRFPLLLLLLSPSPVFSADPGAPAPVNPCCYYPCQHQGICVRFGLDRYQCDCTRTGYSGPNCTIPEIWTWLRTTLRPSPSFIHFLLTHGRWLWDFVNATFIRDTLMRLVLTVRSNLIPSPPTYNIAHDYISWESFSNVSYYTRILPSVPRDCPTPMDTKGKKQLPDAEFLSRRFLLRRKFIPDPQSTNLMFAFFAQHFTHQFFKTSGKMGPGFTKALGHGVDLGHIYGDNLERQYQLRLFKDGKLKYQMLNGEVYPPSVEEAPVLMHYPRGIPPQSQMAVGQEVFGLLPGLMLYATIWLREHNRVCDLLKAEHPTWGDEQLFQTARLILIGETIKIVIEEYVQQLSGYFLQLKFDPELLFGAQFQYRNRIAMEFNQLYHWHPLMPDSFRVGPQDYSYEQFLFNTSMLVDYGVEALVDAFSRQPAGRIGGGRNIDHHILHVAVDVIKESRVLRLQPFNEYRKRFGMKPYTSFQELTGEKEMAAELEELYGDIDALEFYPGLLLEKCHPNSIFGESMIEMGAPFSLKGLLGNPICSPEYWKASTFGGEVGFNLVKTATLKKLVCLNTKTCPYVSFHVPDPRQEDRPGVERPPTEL

| Activity [1] | Activity [2] | Activity [3] | Structure (SMILES) | also measured |
| --- | --- | --- | --- | --- |
| 7.54% | 62.9% | 6.02% | CC(c1ccc(O)cc1)c1nc(-c2ccc(-c3ccsc3)cc2)no1 (configuration not stated) | Activity [4]: 61.8%; Activity [5]: 22.5%; Activity (A549): Non-Toxic; Activity (Monocyte): Non-Toxic; Activity [6]: > 50% |
| 99.3% | 63.2% | 59.7% | c1cc(-c2nc(-c3ccc(-c4ccsc4)cc3)no2)c2cc[nH]c2c1 | – |
| 29.6% | 81.9% | 84.3% | Nc1ccc(O)c(-c2nc(-c3ccc(-c4ccsc4)cc3)no2)c1 | – |
| > 100% | 84.1% | > 100% | Oc1cccc(-c2nc(-c3ccc(-c4ccsc4)cc3)no2)c1 | – |

Continued, molecule first:

| Structure (SMILES) | Activity [1] | Activity [2] | Activity [3] | also measured |
| --- | --- | --- | --- | --- |
| N[C@H](c1ccc(O)cc1)c1nc(-c2ccc(-c3ccsc3)cc2)no1 | 50.3% | 67.6% | 47.5% | – |
| N[C@@H](Cc1ccc(O)cc1)c1nc(-c2ccc(-c3ccsc3)cc2)no1 | 74.4% | 82.7% | 95% | – |
| CC(=O)N1C[C@H](O)C[C@H]1c1nc(-c2ccc(-c3ccsc3)cc2)no1 | 89.5% | 82.2% | 92.6% | – |
| OCc1ccc(Cc2nc(-c3ccc(-c4ccsc4)cc3)no2)cc1 | 65.2% | 93.1% | 73.6% | – |
| C[C@@H]1C[C@H]2[C@@H]3CCC4=CC(=O)C=C[C@]4(C)[C@@]3(F)[C@@H](O)C[C@]2(C)[C@@]1(O)C(=O)CO | – | – | – | Activity (Mus musculus [7]): Active; Activity (Mus musculus [8]): Active; Activity (Mus musculus [9]): Active; Activity (Mus musculus [10]): Active; Activity (Mus musculus [11]): Active |
| CC(N)(Cc1ccc(O)cc1)c1nc(-c2ccc(-c3ccsc3)cc2)no1 (configuration not stated) | 61.3% | 84.7% | 78% | – |
